Experimental findings from ChEMBL document CHEMBL3576809, “Thiasporines A-C, thiazine and thiazole derivatives from a marine-derived Actinomycetospora chlora” (J Nat Prod, 2015) are described below.

Assay type in all cases: functional, cell-based
Experiment [1] has as its system NCI-H2122. The experiment in a line: Cytotoxicity against human NCI-H2122 cells assessed as cell viability at 0.001 to 50 uM after 96 hrs by Cell Titer Glo assay. An outline of the steps:
(§1)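 Cells grown in RPMI/L-glutamine with 1000 U/mL penicillin, 1 mg/mL streptomycin and 5% FBS at 37 °C, 5% CO2, then plated in 384-well plates overnight. Compounds in DMSO were added at final 50 μM to 1 nM (0.5% DMSO final) for 96 h. CellTiter-Glo (1:2 in medium) was added, 10 min at room temperature, and luminescence normalized to DMSO-only wells.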

Experiment [2] has as its system HCC366. The experiment in a line: Cytotoxicity against human HCC366 cells assessed as cell viability at 0.001 to 50 uM after 96 hrs by Cell Titer Glo assay. A digest of the protocol:
as §1
On the technique in general: ATP-based viability assays read luminescence as a measure of living cells.

Experiment [3] relates to A549. As to the kind of experiment: Cytotoxicity against human A549 cells assessed as cell viability at 0.001 to 50 uM after 96 hrs by Cell Titer Glo assay. An outline of the steps:
as §1

For experiment [4], the system named is HCC44. The experiment in a line: Cytotoxicity against human HCC44 cells assessed as cell viability at 0.001 to 50 uM after 96 hrs by Cell Titer Glo assay. An outline of the steps: as §1
Experiment [5] deals with A549. As to the kind of experiment: Cytotoxicity against human A549 cells assessed as cell viability up to 24 uM after 96 hrs by Cell Titer Glo assay. A digest of the protocol: (§2)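 NSCLC lines were kept in RPMI/L-glutamine with penicillin, streptomycin and 5% FBS (37 °C, 5% CO2) and seeded in 384-well plates overnight. DMSO-dissolved compounds were added (final DMSO 0.5%) and incubated 96 h. Viability was read as CellTiter-Glo luminescence after 10 min at room temperature and normalized to untreated cell-plus-DMSO wells.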

For experiment [6], the system named is NCI-H2122. The experiment in a line: Cytotoxicity against human NCI-H2122 cells assessed as cell viability after 96 hrs by Cell Titer Glo assay. As to conditions: NCI-H2122, 96 h. A digest of the protocol:
as §2

Experiment [7] relates to HCC44. The experiment in a line: Cytotoxicity against human HCC44 cells assessed as cell viability up to 24 uM after 96 hrs by Cell Titer Glo assay. A digest of the protocol: as §2
The subject of experiment [8] is HCC366. As to the kind of experiment: Cytotoxicity against human HCC366 cells assessed as cell viability up to 24 uM after 96 hrs by Cell Titer Glo assay. An outline of the steps:
as §2

The source made the active and inactive calls. The calls are words filed in the database; no cut-off is given here.

For the compound `CNc1ccccc1-c1nc(C(=O)O)cs1`, the outcome in experiment [1], in experiment [2], in experiment [3] and in experiment [4] was inactive.
For the compound `CNc1ccccc1-c1nc(C(=O)OC)cs1`, the result in experiment [1], in experiment [2], in experiment [3] and in experiment [4] was inactive.
A word on the IC50: it is the concentration that inhibits the measured activity by half. As for `Nc1ccccc1-c1nc(=O)c(O)cs1`, the outcome in experiment [5], in experiment [7] and in experiment [8] was inactive. In experiment [6], the IC50 was 5.4 µM.
